The values that follow come from ChEMBL document CHEMBL4725271, “Design and synthesis of pyrazolo[3,4-d]pyrimidinone derivatives: Discovery of selective phosphodiesterase-5 inhibitors” (Bioorg Med Chem Lett, 2020).

Assay [1] addresses cGMP-specific 3',5'-cyclic phosphodiesterase (Homo sapiens, UniProt O76074). Nature of the assay: Inhibition of PDE5 (unknown origin).
Assay [2] relates to Corpus cavernosum. Nature of the assay: Induction of smooth muscle relaxation in male albino rat corpus-cavernosum assessed as reduction in phenylephrine-induced contraction relative to sildenafil. The class given is functional. Summed up:
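Isolated penile corpus cavernosum strips from adult male albino rats anaesthetized with sodium pentobarbital (50mg/kg, i.v.), held in Krebs-Henseleit solution at 37°C aerated with carbogen under 1g initial tension. Equilibrated ~90 min with solution renewed every 15 min. Cumulative concentration-response curves in phenylephrine-contracted tissue, recorded isometrically.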

The subject of assay [3] is Corpus cavernosum. Description: Induction of smooth muscle relaxation in male albino rat corpus-cavernosum assessed as reduction in phenylephrine-induced contraction. The class given is functional, tissue-based.

`COc1ccc(CNc2nc(N3CCC[C@H]3CO)ncc2C(=O)NCCCO)cc1Cl`: the half-maximal inhibitory concentration (IC50) (as a rule, the concentration at which inhibition is half-maximal) in assay [1] came to 6.6 nM.

Take `COc1ccc(CNc2nc(OCc3ccccn3)ncc2C(=O)OCc2ccccn2)cc1Cl`: the IC50 in assay [1] turned out to be 2.1 nM.

In assay [1], `COc1ccc(CNc2nc(OCc3ccccn3)ncc2C(=O)OCc2ncccn2)cc1Cl` yielded an IC50 of 4.2 nM.

`COc1ccc(CNc2nc(OCc3ccccn3)ncc2C(=O)NCc2ccccn2)cc1Cl` returned an IC50 in assay [1] of 2.7 nM.

For the molecule `COCCCNC(=O)c1cnc(OCc2ccccn2)nc1NCc1ccc(OC)c(Cl)c1`, in assay [1], inhibition was half-maximal at 15 nM (IC50).

Take `COc1ccc(CNc2nc(OCc3ccccn3)ncc2C(=O)NCCN2CCOCC2)cc1Cl`: the IC50 in assay [1] was determined as 5.6 nM.

On to `COc1ccc(CNc2nc(OCc3ccccn3)ncc2C(=O)NCCCO)cc1Cl`, for which, in assay [1], the IC50 turned out to be 13 nM.

Consider `COc1ccc(CNc2nc(OCc3ccccn3)ncc2C(=O)NCCCCO)cc1Cl`, for which, in assay [1], the IC50 was 12 nM.

`COc1ccc(CNc2nc(N(C)CCO)ncc2C(=O)NCc2ccccn2)cc1Cl` showed an IC50 in assay [1] of 32 nM.

As to `COc1ccc(CNc2nc(N3CCC(O)CC3)ncc2C(=O)NCc2ccccn2)cc1Cl`, in assay [1], the 50% inhibitory concentration (IC50) is 59 nM.

With `COc1ccc(CNc2nc(N3CCC[C@H]3CO)ncc2C(=O)N[C@H]2CC[C@H](O)CC2)cc1Cl`, in assay [1], the IC50 was 1.8 nM.

In assay [1], `COc1ccc(CNc2nc(N3Cc4ccccc4C[C@@H]3CO)ncc2C(=O)NCc2ccccn2)cc1Cl` displayed an IC50 of 6.5 nM.

Turning to `O=c1[nH]c(-c2ccccc2O)nc2c1cnn2-c1ccc(Br)cc1`, the Emax (commonly the size of the effect at its maximum, as opposed to the concentration needed) in assay [2] amounted to 167%. Moreover, in assay [3], the concentration giving a half-maximal response (EC50) – broadly, the concentration giving half of the maximal effect – was 338 nM.

In assay [1], `COc1ccc(CNc2nc(N3CCO[C@H](CO)C3)ncc2C(=O)NCc2ccccn2)cc1Cl` registered an IC50 of 32 nM.

As to `Nc1ccccc1NCc1nc2c(cnn2-c2ccccc2)c(=O)[nH]1`, in assay [2], the Emax is 113%. In addition, in assay [3], the EC50 was 6800 nM.

The molecule `COc1ccc(CN(C)c2nc(OCc3ccccn3)ncc2C(=O)NCc2ccccn2)cc1Cl` had an IC50 in assay [1] of 85 nM.

In turn, `COc1ccc(CNc2nc(N3CCC[C@H]3CO)ncc2C(=O)NC[C@@H]2CN(C)CCO2)cc1Cl` showed an IC50 in assay [1] of 6.1 nM.

`CCCCOc1ccccc1-c1nc2c(cnn2-c2ccccc2)c(=O)[nH]1`: in assay [2], the Emax was determined as 170%. For the same molecule, the EC50 in assay [3] is 630 nM.

As for `O=C(O)c1ccccc1OCc1nc2c(cnn2-c2ccccc2)c(=O)[nH]1`, in assay [3], the EC50 was 223 nM.

In assay [1], `COc1ccc(CNc2nc(N3CCC[C@@H]3CO)ncc2C(=O)NCc2ccccn2)cc1Cl` registered an IC50 of 1.2 nM.

As for `CCCOc1ccccc1-c1nc2c(cnn2-c2ccc(Br)cc2)c(=O)[nH]1`, the Emax in assay [2] amounted to 140%. Moreover, the EC50 in assay [3] is 830 nM.

As for `CC(C)Oc1ccccc1-c1nc2c(cnn2-c2ccc(Br)cc2)c(=O)[nH]1`, the EC50 in assay [3] is 280 nM.

Regarding `COc1ccc(CNc2nc(N3CCCC[C@H]3CO)ncc2C(=O)NCc2ccccn2)cc1Cl`, it took 54 nM to reach half-maximal inhibition in assay [1] (IC50).

On to `O=c1[nH]c(CNc2ccccc2O)nc2c1cnn2-c1ccccc1`, for which the Emax in assay [2] came to 125%. Moreover, the EC50 in assay [3] was 250 nM.

With `CC(C)Oc1ccccc1-c1nc2c(cnn2-c2ccccc2)c(=O)[nH]1`, in assay [2], the Emax is 130%. The EC50 in assay [3] is 500 nM.

As for `COc1ccc(CNc2nc(OCc3ccccn3)ncc2C(=O)Nc2ncccn2)cc1Cl`, in assay [1], the IC50 was 12 nM.

In the case of `COc1ccc(CNc2nc(OCc3ccccn3)ncc2C(=O)N[C@H]2CC[C@@H](O)CC2)cc1Cl`, the IC50 in assay [1] came to 3.5 nM.

Turning to `COC(=O)c1ccccc1OCc1nc2c(cnn2-c2ccccc2)c(=O)[nH]1`, the maximum response (Emax) in assay [2] amounted to 130%. Besides, in assay [3], the 50% effective concentration (EC50) is 100 nM.

For `CCCCOc1ccccc1-c1nc2c(cnn2-c2ccc(Br)cc2)c(=O)[nH]1`, the Emax in assay [2] was 160%. Besides, the EC50 in assay [3] was 4.89 nM.

In the case of `O=c1[nH]c(CNc2ccccc2O)nc2c1cnn2-c1ccc(Br)cc1`, the Emax in assay [2] was determined as 133%. In assay [3], the EC50 is 5050 nM.

`COc1ccc(CNc2nc(N3CCCC[C@H]3CO)ncc2C(=O)NCc2ncccn2)cc1Cl` yielded an IC50 in assay [1] of 63 nM.

Take `Nc1ccccc1NCc1nc2c(cnn2-c2ccc(Br)cc2)c(=O)[nH]1`: in assay [2], the maximum response (Emax) amounted to 148%. For the same molecule, the EC50 in assay [3] is 707 nM.

With `O=c1[nH]c(-c2ccccc2O)nc2c1cnn2-c1ccccc1`, the Emax in assay [2] came out at 93%. Besides, the EC50 in assay [3] was 500 nM.

Take `CCCOc1ccccc1-c1nc2c(cnn2-c2ccccc2)c(=O)[nH]1`: in assay [2], the Emax worked out at 150%. Further, the EC50 in assay [3] is 234 nM.

The molecule `COc1ccc(CN=c2[nH]c(N3CCC[C@H]3CO)ncc2C(=O)NCc2ncccn2)cc1Cl` (stereo in doubt; T5) had a half-inhibitory concentration (IC50) in assay [1] of 25 nM.

In assay [1], `COc1ccc(CN=c2[nH]c(N3CCC[C@H]3CO)ncc2C(=O)NCc2ncccn2)cc1Cl` (stereo in doubt; T6) came in with a concentration for half-maximal inhibition (IC50) of 5.2 nM.
